# DSG3 Ab inh – human desmoglein-3 autoantibody binding inhibition; 310,000 tested, 0.48% active; DSG3-coupled beads, scFv-anti-DSG3-GFP binding, flow cytometry; stronger effect = lower value; P32926; binding (percent of control), % at 10 µM;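 active means binding more than 3 SD below its plate's average and above zero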;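 further: hits lower antibody fragment binding to DSG3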
# Target sequence (P32926 whole entry, looked up, the tested form may be a part): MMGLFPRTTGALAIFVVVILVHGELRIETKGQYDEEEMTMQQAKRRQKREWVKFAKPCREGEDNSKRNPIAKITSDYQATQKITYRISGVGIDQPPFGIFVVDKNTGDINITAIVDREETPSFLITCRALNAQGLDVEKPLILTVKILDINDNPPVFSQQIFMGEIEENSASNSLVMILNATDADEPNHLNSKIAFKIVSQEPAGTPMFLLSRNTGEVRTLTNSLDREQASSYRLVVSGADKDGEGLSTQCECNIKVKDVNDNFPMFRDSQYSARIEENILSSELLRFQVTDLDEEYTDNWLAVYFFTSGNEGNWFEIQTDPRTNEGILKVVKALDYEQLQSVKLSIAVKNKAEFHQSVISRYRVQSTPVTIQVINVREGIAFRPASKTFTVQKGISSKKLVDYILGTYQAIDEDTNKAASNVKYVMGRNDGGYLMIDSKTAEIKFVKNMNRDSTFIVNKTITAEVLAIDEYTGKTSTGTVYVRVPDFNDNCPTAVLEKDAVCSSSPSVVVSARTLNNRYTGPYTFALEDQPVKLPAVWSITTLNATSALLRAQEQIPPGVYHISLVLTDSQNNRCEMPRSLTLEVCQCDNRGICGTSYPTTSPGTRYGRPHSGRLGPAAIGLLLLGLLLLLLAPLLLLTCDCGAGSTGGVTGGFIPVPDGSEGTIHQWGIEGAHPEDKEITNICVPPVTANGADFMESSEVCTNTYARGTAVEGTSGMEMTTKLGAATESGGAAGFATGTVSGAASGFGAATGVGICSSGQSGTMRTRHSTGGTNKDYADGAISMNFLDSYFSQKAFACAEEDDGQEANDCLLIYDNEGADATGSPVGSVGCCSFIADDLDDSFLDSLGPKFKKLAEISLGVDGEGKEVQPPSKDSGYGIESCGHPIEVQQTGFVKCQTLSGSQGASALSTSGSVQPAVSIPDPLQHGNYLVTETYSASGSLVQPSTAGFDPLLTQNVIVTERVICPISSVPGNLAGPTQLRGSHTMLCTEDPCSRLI
# NadD block – inhibitors of Staphylococcus aureus NadD. purified NadD enzyme, colorimetric absorbance read-out. inhibition, % at 20 µM. 360,000 tested, 0.78% active; in the data active means inhibition above about 26%
# core dimer inh – blocks dimerization of HCV core protein. TR-FRET GST/Flag-core106 dimerization, 1536-well. inhibition, % at 5 µM. 300,000 tested, 0.33% active. AID 1899;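 active means inhibition above the mean of all tested compounds plus 3 SD, set per screening campaign, cut at about 45% in these data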
#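 assay system = GST-tagged and Flag-tagged HCV core protein residues 1-106 | controls = unlabelled core106 and no-GST-core106 wells | incubation = compound-protein-antibody incubation 4 h at 22.5 °C | probe or stimulus = Eu donor and XL665 acceptor anti-tag antibodies | read-out = % inhibition based on acceptor/donor emission ratio | signal = TR-FRET 671 and 617 nm emission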
# TbMetRS inhib – blocks T. brucei methionyl-tRNA synthetase activity; purified T. brucei MetRS, ATP depletion, Kinase-Glo luminescence; inhibition, % at 11.9 µM; 360,000 tested, 0.4% active; AID 624268;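 active means inhibition above a per-plate cutoff of the control wells' mean inhibition plus 3 SD, cut at about 5.5% in these data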
#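 technique = Kinase-Glo luminescence, ATP depletion format | system = purified MetRS (methionyl-tRNA synthetase) enzyme from Trypanosoma brucei | timing = 15 min preincubation, 2 h reaction, all 25 °C | evaluation = percent inhibition versus plate control medians | dosing = single dose, 11.9 µM final nominal, 0.9% final DMSO | also added = substrates ATP, L-methionine and bulk Escherichia coli tRNA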
# Rce1 inh – blocks yeast Ras-converting enzyme; AID 2563; Q03530; calls only; yeast membranes, quenched prenylated peptide cleavage fluorescence; 290,000 tested, 0.27% active;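 active means fall in fluorescence gain of 50% or more versus controls, with final raw signal at or below 3038400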
# TbMetRS confirm – Trypanosoma brucei MetRS inhibition confirmed; inhibition, % at 11.9 µM; AID 624412; shares compounds with TbMetRS inhib; T. brucei MetRS enzyme, luminescence (ATP depletion); 1,400 tested, 93% active; in the data active means inhibition above about 7%
# Jurkat tox – counter-screen for T. brucei MetRS inhibitors: Jurkat cell cytotoxicity | shares compounds with TbMetRS inhib | Jurkat cells viability, ATP luminescence | inhibition, % at 8.3 µM | 1,400 tested, 12% active | AID 624413; in the data active means inhibition above about 15%
# Tb MetRS inh FP – inhibits T. brucei methionyl tRNA synthetase in orthogonal FP test; shares compounds with TbMetRS inhib; purified T. brucei MetRS, fluorescence polarization; inhibition, % at 11.9 µM; 1,400 tested, 44% active; AID 651607; in the data active means inhibition above about 17%
# Hits are given with their value; – = inactive; · = no result given. Sampled rows, rich in hits. Any-hit rate of the full collection: about 1.9%.
SMILES,DSG3 Ab inh,NadD block,core dimer inh,TbMetRS inhib,Rce1 inh,TbMetRS confirm,Jurkat tox,Tb MetRS inh FP
O=[N+]([O-])c1ccc(S(=O)(=O)N2CCN(c3ccccn3)CC2)cc1,–,–,·,–,·,·,·,·
C#CCN(C[C@H]1[C@H](OC(=O)Nc2c(C)noc2C)[C@H](OC(=O)Nc2c(C)noc2C)C[C@H]2C(=O)N(c3ccccc3)C(=O)[C@@H]12)S(=O)(=O)c1ccc(C)cc1,–,–,·,–,·,·,·,·
COc1ccc(N2CCN(C(=O)C(=O)c3c[nH]c4ccccc34)CC2)cc1,–,–,–,–,–,·,·,·
COc1ccc(OCC(=O)Nc2cccc(-c3nc4ccccc4[nH]3)c2)cc1,–,–,–,7.1,–,11.8,–,31.3
COc1ccc2nc(SCC(=O)Nc3cc(OC)c(OC)cc3C(=O)O)c(C)cc2c1,–,–,–,–,–,·,·,·
CC/C(=N/O)C(=O)c1ccc(Br)cc1,–,–,–,6.2,·,18.9,–,–
Cc1cc(=O)oc2cc(OCC(=O)N3CC(C)OC(C)C3)ccc12 (configuration not stated),·,·,–,·,–,·,·,·
c1cc(CNc2ccc3c(c2)OCO3)ccn1,–,–,–,–,–,·,·,·
CCOC(=O)CN1CC23C=CC(O2)C(C(=O)NCc2ccc(C)cc2)C3C1=O (configuration not stated),–,–,–,–,–,·,·,·
COc1ccc(CNS(=O)(=O)c2cc(Br)cc3c2N(C(C)=O)C(C)C3)cc1 (configuration not stated),·,–,–,–,–,·,·,·
O=C(N/N=C\c1ccc(-c2ccccc2[N+](=O)[O-])o1)C1COc2ccccc2O1 (configuration not stated),–,–,–,–,–,·,·,·
CCCCOc1cccc(OCC(=O)Nc2nc3ccccc3[nH]2)c1,–,–,–,36,–,48,–,–
Cc1ccc(NC(=O)COC(=O)C2(c3ccc(Cl)cc3)CCCC2)cc1,–,–,–,6.9,–,12,–,–
O=C(Nc1ccc(S(=O)(=O)N2CCOCC2)cc1)c1ccc([N+](=O)[O-])cc1Cl,–,–,–,–,–,·,·,·
CC(C)(C)SCCNC(=O)CN(c1ccc(F)cc1)S(C)(=O)=O,–,–,–,–,·,·,·,·
C#CCOCCOCCOCCNc1nc(N2CCN(C(=O)CCCCCCCCCCNC(=O)[C@H](CCCCN)n3cc(C)nn3)CC2)nc(N2CCN(C(=O)CCCCCCCCCCNC(=O)[C@H](CCCN=C(N)N)n3cc(C[C@@H](C)CC)nn3)CC2)n1,·,·,–,·,·,·,·,·
CCCCS(=O)(=O)Nc1ccc(C(=O)NCC2CCCO2)cc1 (configuration not stated),–,–,–,–,–,·,·,·
N#Cc1ccccc1CSc1nc2ncc(Br)cc2[nH]1,–,–,–,8.3,–,37,–,17
CN1CCSc2ccc(C(=O)NCc3cccc(Br)c3)cc21,–,–,–,5.7,–,10.8,–,–
C[C@H](O)[C@@H]1C(=O)N2CCc3c([nH]c4ccccc34)[C@@H]2C[C@@H]1N(C)Cc1ccc(Cl)cc1,·,–,·,87,·,104,–,83
COc1ccc(OC)c(C2C(C#N)=C(N)Oc3cc(N)ccc32)c1 (configuration not stated),·,–,–,35.9,–,–,–,–
O=C(NCCCN=C1NS(=O)(=O)c2ccccc21)c1ccco1,–,–,–,–,–,·,·,·
CCOC(=O)C1=C(CC)Nc2ccccc2N=C1NC(=O)Nc1ccc(Cl)c(Cl)c1,–,–,–,37,–,97,17,117
O=C(CSc1nc2ncc(Cl)cc2[nH]1)NC1CCS(=O)(=O)C1 (configuration not stated),–,–,–,6.2,–,21.7,–,–
O=C(CSc1nc2ccc(Cl)cc2[nH]1)Nc1ccc2[nH]c(=O)[nH]c2c1,–,–,–,8.3,–,32.9,–,–
SMILES,DSG3 Ab inh,NadD block,core dimer inh,TbMetRS inhib,Rce1 inh,TbMetRS confirm,Jurkat tox,Tb MetRS inh FP
O=C1CCN(CCc2ccccc2)CCN1[C@H](CSc1ccc(Br)cc1)Cc1ccccc1,–,–,–,–,–,·,·,·
O=C(Nc1ccccc1)Nc1cc(S(=O)(=O)N2CCOCC2)ccc1N1CCCC1,–,–,–,8.5,–,20,–,–
Nc1cc(C(=O)OCC(=O)NCCCc2ccccc2)ccc1Cl,–,–,–,9.0,–,17.6,–,–
COc1ccc(NC(=O)CC2C(=O)N(c3ccccc3)C(=O)N2CCc2cccs2)cc1 (configuration not stated),–,–,–,32.3,–,46.0,–,23.7
Nc1ccccc1C(=O)/C=C/c1ccc2c(c1)OCO2,–,–,–,–,–,·,·,·
NS(=O)(=O)c1ccc(-c2ccc(/C=N/NC(=O)c3ccccc3O)o2)cc1,–,–,–,–,–,·,·,·
COc1cc(C2C(C#N)=C(N)Oc3cc(C)n(CCc4ccccc4)c(=O)c32)cc2c1OCO2 (configuration not stated),–,–,–,85.3,·,11.1,–,–
Nc1ncc(Br)cc1S(=O)(=O)NCCC(=O)Nc1cccc(Cl)c1,–,–,–,10.5,–,17.2,–,–
Cc1cc(C)c(O)c(-c2cc(C(=O)NCCc3ccc(S(N)(=O)=O)cc3)[nH]n2)c1,–,–,–,5.7,·,15,–,17
N#C/C(=N/Nc1ccc(OC(F)(F)F)cc1)C(N)=S,–,–,–,–,–,·,·,·
CCOc1ccc(S(=O)(=O)N2CCN(C(=O)c3ccco3)CC2)cc1,–,–,–,–,–,·,·,·
COC(=O)CN1C(=S)N(c2ccc(Cl)cc2)C(=O)C1CC(=O)Nc1ccc(Cl)cc1 (configuration not stated),–,–,–,24,–,39,–,38
CCCC(=O)N1c2ccccc2[C@@H](N(C(C)=O)c2ccccc2)C[C@H]1C,–,–,–,–,–,·,·,·
Cc1ccc(NC(=O)CCNS(=O)(=O)c2cc(Br)cnc2N)cc1Cl,–,–,–,44.0,–,58.4,–,21.5
Cc1ccc(NS(=O)(=O)c2c(C)[nH]c(C)c2C(=O)N2CCCCC2)c(Cl)c1,–,–,–,8.4,–,21.0,–,–
Cc1cc(C)nc(NS(=O)(=O)c2ccc(NC(=O)c3cc(-c4ccccc4)nc4ccccc34)cc2)n1,–,–,–,–,–,·,·,·
COC(=O)[C@@]12CCCCN1[C@H](c1ccc(-c3ccccc3)cc1)[C@@H]1C(=O)N(C)C(=O)[C@@H]12,–,–,–,–,–,·,·,·
CC(C)N(C(=O)Cc1ccccc1[N+](=O)[O-])C(C)C,–,–,–,–,–,·,·,·
O=C(Cn1cc(C(=O)C(=O)N2CCOCC2)c2ccccc21)Nc1cccc(C(F)(F)F)c1,–,–,·,90.2,·,97.0,–,95.0
CCc1ccc(S(=O)(=O)/N=C2\C=CC(=O)c3ccccc32)cc1,·,·,–,·,–,·,·,·
COc1ccc(-c2csc(NC(=O)C3CCN(c4ncnc5sc(C)c(C)c45)CC3)n2)cc1OC,–,–,–,–,–,·,·,·
NNC(=O)CSc1nc(-c2ccccc2)cn1-c1ccccc1,–,–,–,7.2,–,–,–,–
Cc1cccc(OCCCC(=O)Nc2ccc(Br)cc2)c1,–,–,–,34,–,45,–,34
[O-]/[N+](=C\c1ccccc1)c1ccc(Br)cc1,–,–,·,–,·,·,·,·
CC(=O)Nc1ccccc1NC(=O)c1ccc(C)c(C)c1,–,–,–,–,–,·,·,·
